Test results: ChEMBL document CHEMBL3120059, “Flavonoids, flavonoid metabolites, and phenolic acids inhibit oxidative stress in the neuronal cell line HT-22 monitored by ECIS and MTT assay: a comparative study” (J Nat Prod, 2014)
The source made the active and inactive calls. The calls are words filed in the database; no cut-off is given here.

Key:
HT-22 [1] = assay: Neuroprotective activity in mouse HT22 cells assessed as reduction of t-BOOH-induced oxidative stress at 40 uM preincubated for 3 hrs followed by t-BOOH induction measured after 20 hrs by MTT assay; format: functional, cell-based
In short: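 Run in the ECIS wells right after impedance recording ended, 20 h after t-BOOH (3 h, 40 μM compound preincubation; 300 μM t-BOOH). MTT stock (4 mg/mL in PBS) was diluted 1:10 in medium and incubated 1 h. Lysis was with 10% SDS pH 4.1, A560 read next day. Viability is given as % of untreated control, mean ± SD of three independent experiments.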

HT-22 [2] = assay: Neuroprotective activity in mouse HT22 cells assessed as reduction of t-BOOH-induced oxidative stress at 40 uM preincubated for 3 hrs followed by t-BOOH induction measured for 20 hrs by time-resolved ECIS analysis; format: functional, cell-based
In short: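 HT-22 cells on 8-well gold-electrode arrays precoated with glutaraldehyde-crosslinked gelatin, seeded at 6 × 10^5 cells/well and grown 2−3 days to confluence (37 °C, 5% CO2). After 1 h baseline, compound (40 μM final, DMSO <0.1%) was added for 3 h, then 300 μM t-BOOH. Impedance was recorded 20 h, |Z| normalized to the last pre-t-BOOH value; three independent experiments.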

HT-22 [3] = assay: Cytotoxicity against mouse HT22 cells assessed as cell viability at 40 uM after 24 hrs by MTT assay; format: cell-based; conditions: ht-22, 24 h
In short: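 Confluent-layer MTT. Gelatin-precoated 96-well plates were seeded at 5 × 10^4 HT-22 cells/well and grown 24 h to confluence, then exposed 24 h to 40 μM compound (DMSO <0.1%). MTT stock (4 mg/mL) was diluted 1:10 and incubated 1 h. Lysis was with 10% SDS pH 4.1, A560 read next day. Results are % of untreated control, ≥3 independent experiments.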

HT-22 [4] = assay: Neuroprotective activity in mouse HT22 cells assessed as t-BOOH-induced toxicity at 40 uM preincubated for 3 hrs followed by t-BOOH induction measured after 9 hrs by MTT assay; format: functional, cell-based
In short: (§1)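 Confluent HT-22 cells under the ECIS conditions: 3 h preincubation with 40 μM compound, then 300 μM t-BOOH. MTT reaction was started 4.5 h or 9 h after t-BOOH addition. Viability is expressed relative to untreated control.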

HT-22 [5] = assay: Neuroprotective activity in mouse HT22 cells assessed as t-BOOH-induced toxicity at 40 uM preincubated for 3 hrs followed by t-BOOH induction measured after 4.5 hrs by MTT assay; format: functional; in short: as §1
HT-22 [6] = assay: Neuroprotective activity in mouse HT22 cells assessed as reduction of t-BOOH-induced oxidative stress preincubated for 3 hrs followed by t-BOOH induction measured for 20 hrs by time-resolved ECIS analysis; format: functional, cell-based
In short: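 HT-22 cells grown to confluence (2–3 days) on gelatin/glutaraldehyde-precoated gold electrode arrays, 37 °C, 5% CO2; 1 h baseline equilibration, then compounds (DMSO <0.1%, 40 μM final; positive control 10–50 μM) preincubated 3 h before 300 μM t-BOOH. Impedance magnitude |Z| recorded 20 h further, normalized to last value before t-BOOH; three independent experiments, mean ± SD.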

HT-22 [7] = assay: Neuroprotective activity in mouse HT22 cells assessed as reduction of glutamate-induced oxidative stress after 24 hrs by MTT assay; format: functional, cell-based
In short: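 Unconfluent HT-22 cells seeded at 5 × 10^3/well, cultured 24 h, then incubated 24 h with compound plus 5 mM glutamate. MTT stock (4 mg/mL) was diluted 1:10 and incubated 3 h. Lysis was with 10% SDS pH 4.1, A560 read next day. Viability is % of untreated control; three independent experiments, each in quadruplicate.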

HT-22 [8] = assay: Cytotoxicity against mouse HT22 cells assessed as cell viability after 24 hrs by MTT assay; format: cell-based; conditions: ht-22, 24 h
HT-22 [9] = assay: Neuroprotective activity in mouse HT22 cells assessed as reduction of glutamate-induced oxidative stress by ECIS analysis; format: functional, cell-based

| SMILES | Activity (HT-22 [1]) | Activity (HT-22 [2]) | Activity (HT-22 [3]) | Activity (HT-22 [4]) | also measured |
| --- | --- | --- | --- | --- | --- |
| COc1cc(-c2oc3cc(O)cc(O)c3c(=O)c2O)ccc1O | inactive | inactive |  |  |  |
| COC(=O)/C=C/c1ccc(O)c(OC)c1 | inactive | inactive | Non-toxic |  |  |
| O=C(O)Cc1ccc(O)c(O)c1 [3,4-DIHYDROXYPHENYLACETIC ACID] |  |  | Non-toxic |  |  |
| O=C(O)/C=C/c1ccc(O)c(O)c1 [CAFFEIC ACID] | inactive | inactive | Non-toxic |  |  |
| COc1cc(/C=C/C(=O)O)ccc1O [FERULATE] | inactive | inactive | Non-toxic |  |  |
| Oc1cc(O)c2c(c1)O[C@H](c1ccc(O)c(O)c1)[C@H](O)[C@H]2c1c(O)cc(O)c2c1O[C@H](c1ccc(O)c(O)c1)[C@@H](O)C2 | inactive | inactive |  |  |  |
| Oc1cc(O)c2c(c1)OC(c1ccc(O)c(O)c1)C(O)C2 (stereo not drawn) | inactive | inactive |  |  |  |
| O=c1c(O)c(-c2ccc(O)c(O)c2)oc2cc(O)cc(O)c12 [QUERCETIN] | Active |  |  | Active | Activity (HT-22 [5]): 70%; Activity (HT-22 [6]): Dose-dependent effect |
| Cc1ccc(O)c(O)c1 | Active | Active | Non-toxic | Active | Activity (HT-22 [5]): 70% |
| O=C1C[C@@H](c2ccc(O)cc2)Oc2cc(O)cc(O)c21 | inactive | inactive |  |  |  |
| O=c1c(O)c(-c2ccc(O)cc2)oc2cc(O)cc(O)c12 [KAEMPFEROL] | inactive | inactive |  |  | Activity (HT-22 [7]): Dose-dependent effect; Activity (HT-22 [8]): Dose-dependent effect |
| O=C(O)[C@H]1O[C@@H](Oc2c(-c3ccc(O)c(O)c3)oc3cc(O)cc(O)c3c2=O)[C@H](O)[C@@H](O)[C@@H]1O |  |  |  |  | Activity (HT-22 [7]): inactive; Activity (HT-22 [9]): inactive |
| COC(=O)/C=C/c1ccc(O)c(O)c1 [METHYLCAFFEATE] | Active | Active | Non-toxic | Active |  |
| COC(=O)Cc1ccc(O)c(O)c1 | Active | Active | Non-toxic | Active | Activity (HT-22 [5]): 70% |
| O=c1cc(-c2ccc(O)cc2)oc2cc(O)cc(O)c12 | inactive | inactive |  |  |  |
| O=C1C[C@@H](c2ccc(O)c(O)c2)Oc2cc(O)cc(O)c21 [ERIODICTYOL] | Active |  |  | Active | Activity (HT-22 [7]): Dose-dependent effect; Activity (HT-22 [9]): Active; Activity (HT-22 [8]): Dose-dependent effect |
| COC(=O)[C@H]1O[C@@H](Oc2c(-c3ccc(O)c(O)c3)oc3cc(O)cc(O)c3c2=O)[C@H](O)[C@@H](O)[C@@H]1O |  |  |  |  | Activity (HT-22 [7]): inactive; Activity (HT-22 [9]): inactive |
| O=C(O)Cc1cccc(O)c1 [3-Hydroxyphenylacetate] |  |  | Non-toxic |  |  |
| O=c1cc(-c2ccc(O)c(O)c2)oc2cc(O)cc(O)c12 | Active |  |  | Active |  |
| Oc1ccccc1O [CATECHOL] | Active | Active | Toxic | Active |  |
